Laboratory results taken from ChEMBL document CHEMBL4813982, “Novel pyrazolo[4,3-d]pyrimidine microtubule targeting agents (MTAs): Synthesis, structure-activity relationship, in vitro and in vivo evaluation as antitumor agents” (Bioorg Med Chem Lett, 2021).
Calls of active or inactive are those of the source. No cut-off for these calls is given here.

Legend:
M14 = experiment: Growth inhibition of human M14 cells incubated for 48 hrs by sulforhodamine B assay; type: functional
MOLT-4 = experiment: Growth inhibition of human MOLT-4 cells incubated for 48 hrs by sulforhodamine B assay; type: functional
OVCAR-5 = experiment: Growth inhibition of human OVCAR-5 cells incubated for 48 hrs by sulforhodamine B assay; type: functional
EKVX = experiment: Growth inhibition of human EKVX cells incubated for 48 hrs by sulforhodamine B assay; type: functional
NCI-H522 = experiment: Growth inhibition of human NCI-H522 cells incubated for 48 hrs by sulforhodamine B assay; type: functional
[1] = Toxicity in athymic mouse xenografted with human MCF7 cells expressing TUBB3 assessed as effect on body weight at 30 mg/kg administered twice in a week; type: organism-based; conditions: in vivo
Procedure, shortened: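 MCF-7 TUBB3 cells (10^7 in 100 uL Matrigel) implanted into mammary fat pad #4 of 8-week-old female athymic mice. Dosing was 30 mg/kg twice weekly. Body weight was expressed as percent change at day 41 versus starting weight and analysed by one-way ANOVA, n = 8.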

SW-620 = experiment: Growth inhibition of human SW-620 cells incubated for 48 hrs by sulforhodamine B assay; type: functional
786-0 = experiment: Growth inhibition of human 786-0 cells incubated for 48 hrs by sulforhodamine B assay; type: functional
UACC-257 = experiment: Growth inhibition of human UACC-257 cells incubated for 48 hrs by sulforhodamine B assay; type: functional
MCF7 [2] = experiment: Potency index, ratio of EC50 of paclitaxel to EC50 of compound for antiproliferative activity against human MCF7 cells; type: functional
OVCAR-8 [3] = experiment: Growth inhibition of human OVCAR-8 cells incubated for 48 hrs by sulforhodamine B assay; type: functional
Tubulin (Homo sapiens) [4] = target: T1, Tubulin (Homo sapiens) (UniProt P68371+Q9H4B7+P0DPH7+P68366+Q13509+Q71U36+P04350+Q3ZCM7+P07437+P68363+Q9BQE3+Q6PEY2+Q13885+Q9BVA1+Q9BUF5); experiment: Inhibition of [3H]colchicine binding to tubulin (unknown origin) at 0.5 uM relative to control; type: protein-complex assay
NCI-H322M = experiment: Growth inhibition of human NCI-H322M cells incubated for 48 hrs by sulforhodamine B assay; type: functional
NCI-H226 = experiment: Growth inhibition of human NCI-H226 cells incubated for 48 hrs by sulforhodamine B assay; type: functional
KM12 = experiment: Growth inhibition of human KM12 cells incubated for 48 hrs by sulforhodamine B assay; type: functional
HCC 2998 = experiment: Growth inhibition of human HCC 2998 cells incubated for 48 hrs by sulforhodamine B assay; type: functional
SR = experiment: Growth inhibition of human SR cells incubated for 48 hrs by sulforhodamine B assay; type: functional
HL-60(TB) = experiment: Growth inhibition of human HL-60(TB) cells incubated for 48 hrs by sulforhodamine B assay; type: functional
RPMI-8226 = experiment: Growth inhibition of human RPMI-8226 cells incubated for 48 hrs by sulforhodamine B assay; type: functional
CAKI-1 = experiment: Growth inhibition of human CAKI-1 cells incubated for 48 hrs by sulforhodamine B assay; type: functional
Hs-578T = experiment: Growth inhibition of human HS-578T cells incubated for 48 hrs by sulforhodamine B assay; type: functional
BT-549 = experiment: Growth inhibition of human BT-549 cells incubated for 48 hrs by sulforhodamine B assay; type: functional
MDA-MB-468 = experiment: Growth inhibition of human MDA-MB-468 cells incubated for 48 hrs by sulforhodamine B assay; type: functional
[5] = Resistance ratio of EC50 for antiproliferative activity against human MCF7 cells expressing TUBB3 to EC50 for antiproliferative activity against human MCF7 cells; type: functional
Procedure, shortened: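 Resistance ratio: EC50 in MCF-7 cells overexpressing βIII-tubulin divided by EC50 in parental wild-type MCF-7 cells.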

ACHN = experiment: Growth inhibition of human ACHN cells incubated for 48 hrs by sulforhodamine B assay; type: functional
SF-295 = experiment: Growth inhibition of human SF-295 cells incubated for 48 hrs by sulforhodamine B assay; type: functional
A498 = experiment: Growth inhibition of human A498 cells incubated for 48 hrs by sulforhodamine B assay; type: functional
RXF 393 = experiment: Growth inhibition of human RXF 393 cells incubated for 48 hrs by sulforhodamine B assay; type: functional
SK-MEL-2 = experiment: Growth inhibition of human SK-MEL-2 cells incubated for 48 hrs by sulforhodamine B assay; type: functional
MCF7 [6] = experiment: Antiproliferative activity against human MCF7 cells expressing TUBB3; type: functional, cell-based
U-251 = experiment: Growth inhibition of human U-251 cells incubated for 48 hrs by sulforhodamine B assay; type: functional
HCT-15 = experiment: Growth inhibition of human HCT-15 cells incubated for 48 hrs by sulforhodamine B assay; type: functional
SF-268 = experiment: Growth inhibition of human SF-268 cells incubated for 48 hrs by sulforhodamine B assay; type: functional
SNB-19 = experiment: Growth inhibition of human SNB-19 cells incubated for 48 hrs by sulforhodamine B assay; type: functional
UO-31 = experiment: Growth inhibition of human UO-31 cells incubated for 48 hrs by sulforhodamine B assay; type: functional
A549 = experiment: Growth inhibition of human A549 cells incubated for 48 hrs by sulforhodamine B assay; type: functional
K562 = experiment: Growth inhibition of human K562 cells incubated for 48 hrs by sulforhodamine B assay; type: functional
PC-3 = experiment: Growth inhibition of human PC-3 cells incubated for 48 hrs by sulforhodamine B assay; type: functional
Tubulin (Homo sapiens) [7] = target: T1, Tubulin (Homo sapiens); experiment: Inhibition of [3H]colchicine binding to tubulin (unknown origin) at 5 uM relative to control; type: protein-complex assay
IGROV-1 = experiment: Growth inhibition of human IGROV-1 cells incubated for 48 hrs by sulforhodamine B assay; type: functional
NCI-H23 = experiment: Growth inhibition of human NCI-H23 cells incubated for 48 hrs by sulforhodamine B assay; type: functional
SK-OV-3 = experiment: Growth inhibition of human SK-OV-3 cells incubated for 48 hrs by sulforhodamine B assay; type: functional
OVCAR-3 = experiment: Growth inhibition of human OVCAR-3 cells incubated for 48 hrs by sulforhodamine B assay; type: functional
SF-539 = experiment: Growth inhibition of human SF-539 cells incubated for 48 hrs by sulforhodamine B assay; type: functional
CCRF-CEM = experiment: Growth inhibition of human CCRF-CEM cells incubated for 48 hrs by sulforhodamine B assay; type: functional
NCI/ADR-RES [8] = experiment: Antiproliferative activity against human NCI/ADR-RES cells overexpressing Pgp; type: functional, cell-based
LOX IMVI = experiment: Growth inhibition of human LOX IMVI cells incubated for 48 hrs by sulforhodamine B assay; type: functional
OVCAR-4 = experiment: Growth inhibition of human OVCAR-4 cells incubated for 48 hrs by sulforhodamine B assay; type: functional
UACC-62 = experiment: Growth inhibition of human UACC-62 cells incubated for 48 hrs by sulforhodamine B assay; type: functional
MCF7 [9] = experiment: Potency index, ratio of EC50 of paclitaxel to EC50 of compound for antiproliferative activity against human MCF7 cells expressing TUBB3; type: functional
OVCAR-8 [10] = experiment: Antiproliferative activity against human OVCAR-8 cells; type: functional, cell-based
HOP-92 = experiment: Growth inhibition of human HOP-92 cells incubated for 48 hrs by sulforhodamine B assay; type: functional
MDA-MB-231 = experiment: Growth inhibition of human MDA-MB-231 cells incubated for 48 hrs by sulforhodamine B assay; type: functional
[11] = Resistance ratio of IC50 for antiproliferative activity against human NCI/ADR-RES cells expressing Pgp to IC50 for antiproliferative activity against human OVCAR-8 cells; type: functional
Procedure, shortened: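 Resistance ratio: IC50 in Pgp-overexpressing NCI/ADR-RES cells divided by IC50 in parental OVCAR-8 cells.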

COLO 205 = experiment: Growth inhibition of human COLO 205 cells incubated for 48 hrs by sulforhodamine B assay; type: functional
NCI/ADR-RES [12] = experiment: Growth inhibition of human NCI/ADR-RES cells incubated for 48 hrs by sulforhodamine B assay; type: functional
MCF7 [13] = experiment: Antiproliferative activity against human MCF7 cells; type: functional, cell-based
SK-MEL-5 = experiment: Growth inhibition of human SK-MEL-5 cells incubated for 48 hrs by sulforhodamine B assay; type: functional
SK-MEL-28 = experiment: Growth inhibition of human SK-MEL-28 cells incubated for 48 hrs by sulforhodamine B assay; type: functional
NCI-H460 = experiment: Growth inhibition of human NCI-H460 cells incubated for 48 hrs by sulforhodamine B assay; type: functional
HOP-62 = experiment: Growth inhibition of human HOP-62 cells incubated for 48 hrs by sulforhodamine B assay; type: functional
TK-10 = experiment: Growth inhibition of human TK-10 cells incubated for 48 hrs by sulforhodamine B assay; type: functional
Tubulin = experiment: Inhibition of tubulin assembly (unknown origin); type: protein-complex assay, Homo sapiens
HCT-29 = experiment: Growth inhibition of […] incubated for 48 hrs by sulforhodamine B assay; type: functional
SN12C = experiment: Growth inhibition of human SN12C cells incubated for 48 hrs by sulforhodamine B assay; type: functional
Malme-3M = experiment: Growth inhibition of human Malme-3M cells incubated for 48 hrs by sulforhodamine B assay; type: functional
SNB-75 = experiment: Growth inhibition of human SNB-75 cells incubated for 48 hrs by sulforhodamine B assay; type: functional
T47D = experiment: Growth inhibition of human T47D cells incubated for 48 hrs by sulforhodamine B assay; type: functional
DU-145 = experiment: Growth inhibition of human DU-145 cells incubated for 48 hrs by sulforhodamine B assay; type: functional
MCF7 [14] = experiment: Antitumor activity against human MCF7 cells expressing TUBB3 xenografted in athymic mouse assessed as reduction in tumor growth at 30 mg/kg administered twice in a week; type: functional, organism-based
Procedure, shortened: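 βIII-tubulin-overexpressing MCF-7 cells in Matrigel implanted into mammary fat pad #4 of 8-week-old female athymic mice. […] Tumor volumes measured over time and analysed by two-way repeated-measures ANOVA. Body weight change at day 41 analysed by one-way ANOVA. n = 7 control, 8 per treated group.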

MCF7 [15] = experiment: Growth inhibition of human MCF7 cells incubated for 48 hrs by sulforhodamine B assay; type: functional
HCT-116 = experiment: Growth inhibition of human HCT-116 cells incubated for 48 hrs by sulforhodamine B assay; type: functional
MDA-MB-435 = experiment: Growth inhibition of human MDA-MB-435 cells incubated for 48 hrs by sulforhodamine B assay; type: functional

Structure (SMILES): COc1ccc(N(C)c2nc(Cl)nc3cnn(C)c23)cc1
- GI50 (M14): 10.6 nM
- GI50 (MOLT-4): 19.9 nM
- GI50 (OVCAR-5): 11.8 nM
- GI50 (EKVX): 15.5 nM
- GI50 (NCI-H522): 14.4 nM
- Activity [1]: Non-Toxic
- GI50 (SW-620): 6.67 nM
- GI50 (786-0): 13.2 nM
- GI50 (UACC-257): 22.7 nM
- Ratio EC50 (MCF7 [2]): 100
- GI50 (OVCAR-8 [3]): 14.7 nM
- inhibition (Tubulin (Homo sapiens) [4]): 68%
- GI50 (NCI-H322M): 14.1 nM
- GI50 (NCI-H226): 9.49 nM
- GI50 (KM12): 10.8 nM
- GI50 (HCC 2998): 23.6 nM
- GI50 (SR): 9.64 nM
- GI50 (HL-60(TB)): 11.2 nM
- GI50 (RPMI-8226): 15.3 nM
- GI50 (CAKI-1): 15.7 nM
- GI50 (Hs-578T): 11.2 nM
- GI50 (BT-549): 24.1 nM
- GI50 (MDA-MB-468): 9.09 nM
- Ratio EC50 [5]: 1.1
- GI50 (ACHN): 8.4 nM
- GI50 (SF-295): 11.4 nM
- GI50 (A498): 13.4 nM
- GI50 (RXF 393): 8.75 nM
- GI50 (SK-MEL-2): 21 nM
- EC50 (MCF7 [6]): 3.3 nM
- GI50 (U-251): 7.97 nM
- GI50 (HCT-15): 5.14 nM
- GI50 (SF-268): 12.2 nM
- GI50 (SNB-19): 13.9 nM
- GI50 (UO-31): 10 nM
- GI50 (A549): 12.7 nM
- GI50 (K562): 6.46 nM
- GI50 (PC-3): 10.7 nM
- inhibition (Tubulin (Homo sapiens) [7]): 94%
- GI50 (IGROV-1): 13.3 nM
- GI50 (NCI-H23): 11.9 nM
- GI50 (SK-OV-3): 13.9 nM
- GI50 (OVCAR-3): 6.37 nM
- GI50 (SF-539): 8.76 nM
- GI50 (CCRF-CEM): 9.96 nM
- IC50 (NCI/ADR-RES [8]): 5 nM
- GI50 (LOX IMVI): 8.53 nM
- GI50 (OVCAR-4): 12.9 nM
- GI50 (UACC-62): 15.9 nM
- Ratio EC50 (MCF7 [9]): 600
- IC50 (OVCAR-8 [10]): 9 nM
- GI50 (HOP-92): 16 nM
- GI50 (MDA-MB-231): 14.3 nM
- Ratio IC50 [11]: 0.55
- GI50 (COLO 205): 9.78 nM
- GI50 (NCI/ADR-RES [12]): 8.24 nM
- EC50 (MCF7 [13]): 2 nM
- GI50 (SK-MEL-5): 14.6 nM
- GI50 (SK-MEL-28): 17 nM
- GI50 (NCI-H460): 4.52 nM
- GI50 (HOP-62): 15.4 nM
- GI50 (TK-10): 16.3 nM
- IC50 (Tubulin): 450 nM
- GI50 (HCT-29): 7.6 nM
- GI50 (SN12C): 15.8 nM
- GI50 (Malme-3M): 12.1 nM
- GI50 (SNB-75): 10.8 nM
- GI50 (T47D): 16.4 nM
- GI50 (DU-145): 8.89 nM
- TGI (MCF7 [14]): Active
- GI50 (MCF7 [15]): 10.8 nM
- GI50 (HCT-116): 9.07 nM
- GI50 (MDA-MB-435): 3.9 nM
